In ChEMBL document CHEMBL1138746, “Indolebutylamines as selective 5-HT(1A) agonists” (J Med Chem, 2004):

Legend:
[1] = molecular target: T1, 5-hydroxytryptamine receptor 1A (Rattus norvegicus, UniProt P19327); test: Inhibition of 8-OH DPAT bindign to rat hydroxytryptamine 1A receptor in hippocampal membranes
T1 sequence (P19327 whole entry): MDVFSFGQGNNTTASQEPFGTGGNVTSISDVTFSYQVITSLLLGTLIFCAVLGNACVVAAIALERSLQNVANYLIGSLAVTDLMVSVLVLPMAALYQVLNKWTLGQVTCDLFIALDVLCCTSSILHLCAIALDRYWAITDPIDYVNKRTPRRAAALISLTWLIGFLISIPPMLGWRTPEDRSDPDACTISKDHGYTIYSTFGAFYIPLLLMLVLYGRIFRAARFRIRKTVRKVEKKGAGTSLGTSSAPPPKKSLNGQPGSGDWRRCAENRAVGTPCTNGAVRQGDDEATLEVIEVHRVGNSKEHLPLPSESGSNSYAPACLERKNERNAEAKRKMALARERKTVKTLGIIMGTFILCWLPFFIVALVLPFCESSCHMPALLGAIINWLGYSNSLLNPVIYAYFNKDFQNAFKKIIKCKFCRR

D(2) dopamine receptor = D(2) dopamine receptor (Rattus norvegicus, UniProt P61169); test: Displacement of [3H]spiperone from dopamine D2 receptor of rat striatal membranes; assay type: cell membranes, Membrane
Chain of D(2) dopamine receptor (P61169 whole entry): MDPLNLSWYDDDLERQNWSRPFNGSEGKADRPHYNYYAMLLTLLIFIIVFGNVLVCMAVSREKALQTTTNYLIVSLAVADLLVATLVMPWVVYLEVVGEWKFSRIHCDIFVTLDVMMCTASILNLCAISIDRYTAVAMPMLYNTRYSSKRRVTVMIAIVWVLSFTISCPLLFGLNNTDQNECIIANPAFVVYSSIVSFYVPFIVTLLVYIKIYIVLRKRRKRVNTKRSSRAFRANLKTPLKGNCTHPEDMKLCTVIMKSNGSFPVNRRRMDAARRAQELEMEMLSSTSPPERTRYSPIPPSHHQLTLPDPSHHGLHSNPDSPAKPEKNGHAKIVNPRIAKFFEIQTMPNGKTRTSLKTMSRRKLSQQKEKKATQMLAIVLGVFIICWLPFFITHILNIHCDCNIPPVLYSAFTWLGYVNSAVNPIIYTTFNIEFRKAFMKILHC
How it was run: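 Rat striatal membranes (0.3–1.0 mg protein/mL) were incubated with 0.1 nM [3H]spiperone in Tris-HCl buffer (pH 7.1) containing 120 mmol/L NaCl, 5 mmol/L KCl, 1 mmol/L CaCl2, 1 mmol/L MgCl2 and 0.1% ascorbic acid, at 37 °C for 15 min. Bound ligand was separated by filtration with three ice-cold washes. Nonspecific binding was defined with 1 mmol/L (+)-butaclamol. IC50 (50% inhibition of binding) came from 5–10 concentrations, each in triplicate.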

Row | SMILES | IC50 [1] [nM] | IC50 (D(2) dopamine receptor) [nM]
1 | COc1ccc(N2CCN(CCCCc3c[nH]c4ccc(OC5CCCC5)cc34)CC2)cc1 | 90 | > 100
2 | COc1ccc2[nH]cc(CCCCN3CCN(c4ccc(OC)c(OC)c4)CC3)c2c1 | 10 | 100
3 | COc1ccc2[nH]cc(CCCCN3CCN(c4ccc(O)cc4)CC3)c2c1 | 2 | 53
4 | CCOc1ccc(N2CCN(CCCCc3c[nH]c4ccc(OC)cc34)CC2)cc1 | 0.8 | > 100
5 | NC(=O)c1ccc2[nH]cc(CCCCN3CCN(c4ccc(O)cc4)CC3)c2c1 | 0.2 | 156
6 | COc1ccc2[nH]cc(CCCCN3CCN(c4cc(OC)c(OC)c(OC)c4)CC3)c2c1 | 333 | > 100
7 | COc1ccc2[nH]cc(CCCCN3CC=C(c4ccc(O)cc4)CC3)c2c1 | 0.4 | ~100
8 | Oc1ccc2[nH]cc(CCCCN3CC=C(c4ccccc4)CC3)c2c1 [ROXINDOLE] | 0.8 | 5.6
9 | COc1ccc(N2CCN(CCCCc3c[nH]c4ccc(OC(C)=O)cc34)CC2)cc1 | 0.5 | > 100
10 | COc1ccc2[nH]cc(CCCCN3CCN(c4cc(C)c(OC)c(C)c4)CC3)c2c1 | 60 | > 100
11 | O=C(O)c1ccc2[nH]cc(CCCCN3CCC(c4ccccc4)CC3)c2c1 | 100 | 1000
12 | CCOc1ccc2[nH]cc(CCCCN3CCN(c4ccc(OC)cc4)CC3)c2c1 | 2 | 300
13 | NC(=O)c1ccc2[nH]cc(CCCCN3CCC(c4ccccc4)CC3)c2c1 | 0.1 | 17
14 | COc1ccc2[nH]cc(CCCCN3CCN(c4ccc(O[Si](C)(C)C(C)(C)C)cc4)CC3)c2c1 | 70 | –
15 | COc1ccccc1N1CCN(CCCCc2c[nH]c3ccc(C(N)=O)cc23)CC1 | 0.1 | 1.2
16 | Oc1ccc2[nH]cc(CCCCN3CCC(c4ccccc4)CC3)c2c1 | 1 | 80
17 | COCCOc1ccc(N2CCN(CCCCc3c[nH]c4ccc(OC)cc34)CC2)cc1 | 2 | –
18 | CC(=O)Nc1ccc(N2CCN(CCCCc3c[nH]c4ccc(C(N)=O)cc34)CC2)cc1 | 0.1 | > 100
19 | COc1ccc2[nH]cc(CCCCN3CCN(c4ccc(OC(C)=O)cc4)CC3)c2c1 | 1 | > 100
20 | COc1ccc(C2=CCN(CCCCc3c[nH]c4ccc(OC)cc34)CC2)cc1 | 0.6 | > 100
21 | COc1ccc2[nH]cc(CCCCN3CCN(c4ccc(OCc5ccccc5)cc4)CC3)c2c1 | 30 | 220
22 | COc1c(Cl)cc(N2CCN(CCCCc3c[nH]c4ccc(C(N)=O)cc34)CC2)cc1Cl | 0.7 | > 100
23 | COc1ccc2[nH]cc(CCCCN3CC=C(c4ccccc4)CC3)c2c1 | 20 | –

Row | SMILES | IC50 [1] [nM] | IC50 (D(2) dopamine receptor) [nM]
24 | COc1ccc2[nH]cc(CCCCN3CC=C(c4ccc5c(c4)OCO5)CC3)c2c1 | 0.4 | > 100
25 | COC(=O)c1ccc2[nH]cc(CCCCN3CCC(c4ccccc4)CC3)c2c1 | 20 | 113
26 | COc1ccc(N2CCN(CCCCc3c[nH]c4ccc(C(N)=O)cc34)CC2)c(OC)c1 | 0.07 | 100
27 | CCCCCOc1ccc2[nH]cc(CCCCN3CCN(c4ccc(OC)cc4)CC3)c2c1 | 200 | > 100
28 | Oc1ccc2[nH]cc(CCCCN3CCN(c4ccccc4)CC3)c2c1 | 0.8 | 4.2
29 | O=C(O)c1ccc2[nH]cc(CCCCN3CCN(c4ccccc4)CC3)c2c1 | 40 | > 100
30 | COc1ccc2[nH]cc(CCCCN3CCN(c4ccc(OC(=O)C(C)(C)C)cc4)CC3)c2c1 | 24 | –
31 | NC(=O)c1ccc2[nH]cc(CCCCN3CCN(c4ccc5c(c4)OCCO5)CC3)c2c1 | 0.2 | 40
32 | NC(=O)c1ccc2[nH]cc(CCCCN3CCN(c4ccc5c(c4)CCO5)CC3)c2c1 | 0.5 | > 100
33 | N#Cc1c(F)cccc1N1CCN(CCCCc2c[nH]c3ccc(C(N)=O)cc23)CC1 | 0.01 | 5
34 | NC(=O)c1ccc2[nH]cc(CCCCN3CCN(c4ccccc4)CC3)c2c1 | 0.1 | 7
35 | COc1ccc2[nH]cc(CCCCN3CCN(c4ccc5c(c4)OCO5)CC3)c2c1 | 4 | 100
36 | NC(=O)c1ccc2[nH]cc(CCCCN3CCN(c4ccccc4C(N)=O)CC3)c2c1 | 0.3 | 97
37 | COC(=O)c1ccc2[nH]cc(CCCCN3CCN(c4ccc(OC)cc4)CC3)c2c1 | 8 | > 100
38 | COc1ccc(N2CCN(CCCCc3c[nH]c4ccc(OCc5ccccc5)cc34)CC2)cc1 | 34 | > 100
39 | COc1ccc2[nH]cc(CCCCN3CCN(c4ccc5c(c4)CCO5)CC3)c2c1 | 0.4 | > 100
40 | N#Cc1ccccc1N1CCN(CCCCc2c[nH]c3ccc(C(N)=O)cc23)CC1 | 0.2 | 6.2
41 | COc1ccc2[nH]cc(CCCCN3CCN(c4ccc(NC(C)=O)cc4)CC3)c2c1 | 3 | > 100
42 | COc1ccc2[nH]cc(CCCCN3CCN(c4ccccc4)CC3)c2c1 | 20 | 32
43 | COc1ccc2[nH]cc(CCCCN3CCN(c4ccc5c(c4)OCCO5)CC3)c2c1 | 0.5 | 120
44 | COc1ccc2[nH]cc(CCCCN3CCN(c4ccc5c(c4)CCCO5)CC3)c2c1 | 2 | > 100
45 | CCOCCOCCOc1cccc(N2CCN(CCCCc3c[nH]c4ccc(C(N)=O)cc34)CC2)c1C#N | 0.9 | 28
46 | COC(=O)c1ccc2[nH]cc(CCCCN3CCN(c4ccccc4)CC3)c2c1 | 40 | 31
